Experimental data from ChEMBL document CHEMBL5303300, “EUbOPEN Chemogenomics Library - Multiplex” (2023).
Several values for one entry are separate records, joined by “and”; a condition that tells them apart may be missing. Identical values can stand only once.

Tested on: U2OS
Assay: Multiplex assay against U2OS
Type: toxicity, cell-based
Conditions: human, number of replicates 2
How it was run: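 Tubulin, mitochondrial-mass and membrane-permeability phenotypes are per cents of healthy-nucleus cells. Cells were gated by CellPathfinder machine learning into Hoechst high-intensity objects or normal cells, normal cells into healthy, pyknosed or fragmented nuclei, and pyknosed cells into mitotic or apoptotic. Before that, live cells stained at seeding with Hoechst33342, BioTracker Green Microtubule Cytoskeleton Dye, MitoTracker Red and Annexin V Alexa Fluor 680 were imaged on a CQ1 microscope at 37°C and 5% CO2 after compound addition.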

[1] = 12 h, 1 µM, compound concentration 1 uM
[2] = 12 h, 10 µM, compound concentration 10 uM
[3] = 24 h, 1 µM, compound concentration 1 uM
[4] = 24 h, 10 µM, compound concentration 10 uM
[5] = 48 h, 1 µM, compound concentration 1 uM
[6] = 48 h, 10 µM, compound concentration 10 uM

CCN1C(=O)N(c2c(F)c(OC)cc(OC)c2F)Cc2cnc3[nH]c(CN4CCOCC4)cc3c21 [PEMIGATINIB]
Population Apoptotic (%) [1]: 83% and 63%
Population Fragmented Nuclei (%) [1]: 7% and 3%
Population Healthy Nuclei (%) [1]: 82% and 90%
Population Hoechst High Intensity Objects (%) [1]: 0%
Population Membrane Permeable-Phenotype (%) [1]: 0% and 1%
Population Mitochondria Different-Phenotype (%) [1]: 0% and 1%
Population Mitotic Cells (%) [1]: 16% and 36%
Population Normal (%) [1]: 100%
Population Pyknosed Nuclei (%) [1]: 9% and 5%
Population Tubulin-Different-Phenotype (%) [1]: 64% and 80%
Population Apoptotic (%) [2]: 33% and 74%
Population Healthy Nuclei (%) [2]: 45% and 78%
Population Hoechst High Intensity Objects (%) [2]: 0%
Population Membrane Permeable-Phenotype (%) [2]: 0% and 5%
Population Mitochondria Different-Phenotype (%) [2]: 0%
Population Mitotic Cells (%) [2]: 66% and 25%
Population Normal (%) [2]: 100%
Population Pyknosed Nuclei (%) [2]: 29% and 15%
Population Tubulin-Different-Phenotype (%) [2]: 64% and 52%
Population Apoptotic (%) [3]: 54% and 90%
Population Fragmented Nuclei (%) [3]: 6% and 2%
Population Healthy Nuclei (%) [3]: 81% and 89%
Population Hoechst High Intensity Objects (%) [3]: 0%
Population Membrane Permeable-Phenotype (%) [3]: 1% and 2%
Population Mitochondria Different-Phenotype (%) [3]: 0% and 2%
Population Normal (%) [3]: 100% and 99%
Population Pyknosed Nuclei (%) [3]: 12% and 7%
Population Tubulin-Different-Phenotype (%) [3]: 66% and 78%
Total Cell Count [3]: 91 and 271
Population Apoptotic (%) [4]: 80% and 78%
Population Fragmented Nuclei (%) [4]: 14% and 6%
Population Healthy Nuclei (%) [4]: 48% and 72%
Population Hoechst High Intensity Objects (%) [4]: 0% and 1%
Population Membrane Permeable-Phenotype (%) [4]: 0% and 5%
Population Mitochondria Different-Phenotype (%) [4]: 0% and 4%
Population Mitotic Cells (%) [4]: 20% and 21%
Population Normal (%) [4]: 100% and 98%
Population Pyknosed Nuclei (%) [4]: 37% and 21%
Population Tubulin-Different-Phenotype (%) [4]: 69% and 56%
Population Apoptotic (%) [5]: 50% and 76%
Population Fragmented Nuclei (%) [5]: 8% and 2%
Population Healthy Nuclei (%) [5]: 80% and 89%
Population Hoechst High Intensity Objects (%) [5]: 0%
Population Membrane Permeable-Phenotype (%) [5]: 0% and 1%
Population Mitochondria Different-Phenotype (%) [5]: 0%
Population Mitotic Cells (%) [5]: 50% and 23%
Population Normal (%) [5]: 100% and 99%
Population Pyknosed Nuclei (%) [5]: 10% and 8%
Population Tubulin-Different-Phenotype (%) [5]: 72% and 82%
Population Apoptotic (%) [6]: 86% and 82%
Population Fragmented Nuclei (%) [6]: 11% and 6%
Population Healthy Nuclei (%) [6]: 25% and 60%
Population Hoechst High Intensity Objects (%) [6]: 0%
Population Membrane Permeable-Phenotype (%) [6]: 0% and 7%
Population Mitochondria Different-Phenotype (%) [6]: 0% and 5%
Population Mitotic Cells (%) [6]: 13% and 17%
Population Normal (%) [6]: 100% and 99%
Population Pyknosed Nuclei (%) [6]: 63% and 33%
Population Tubulin-Different-Phenotype (%) [6]: 44% and 60%
